# Assay outcomes (PubChem)
# RBBP9 inh: human RBBP9 hydrolase inhibition. O75884. AID 1515. recombinant RBBP9, FP-Rh probe fluorescence polarization. inhibition, % at 7.94 µM. hit rate 0.2% among 220,000;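 active means inhibition above the campaign mean of all tested compounds plus 3 SD, cut at about 14% in these data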;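 further: plate controls were DMSO wells with RBBP9 for no effect and wells lacking RBBP9 protein for full effect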
# Target sequence (O75884 whole entry, looked up): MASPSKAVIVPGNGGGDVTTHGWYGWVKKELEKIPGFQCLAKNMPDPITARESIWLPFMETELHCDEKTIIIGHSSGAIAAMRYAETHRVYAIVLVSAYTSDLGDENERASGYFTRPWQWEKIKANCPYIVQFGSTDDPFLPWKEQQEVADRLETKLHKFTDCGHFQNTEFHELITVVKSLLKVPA
#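 Controls: DMSO-treated enzyme wells and wells lacking RBBP9 | Material: RBBP9 protein | Technique: Fluorescence polarization | Replication: Single well per compound, no replicates | Buffer or medium: Tris-NaCl-Pluronic buffer, pH 8.0 | Timing: 30 min compound preincubation, 45 min probe labeling, 25 °C | Read-out basis: Percent inhibition from mP, scaled between DMSO and no-protein wells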
# PAFAH1B2 FP inh: inhibitors of human PAFAH1B2. AID 492953. inhibition, % at 3.39 µM. hit rate 1.2% among 340,000. recombinant PAFAH1B2, FP-rhodamine activity probe, fluorescence polarization;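 active means inhibition above the mean of all tested compounds plus 3 SD, cut at about 24% in these data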;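 further: 0% = enzyme with DMSO and 100% = wells lacking PAFAH1B2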
# pPAFAH FP inh: inhibitors of human plasma PAF acetylhydrolase (pPAFAH). Q13093. recombinant pPAFAH, FP-rhodamine probe fluorescence polarization. inhibition, % at 3.39 µM. hit rate 1.5% among 330,000;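 active means inhibition above the mean inhibition across the screen plus 3 SD, cut at about 25% in these data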;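 further: inhibitors block binding of the rhodamine activity-based probe so polarization drops; 0% = enzyme with DMSO and 100% = wells lacking pPAFAH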
# Target sequence (Q13093 whole entry, looked up): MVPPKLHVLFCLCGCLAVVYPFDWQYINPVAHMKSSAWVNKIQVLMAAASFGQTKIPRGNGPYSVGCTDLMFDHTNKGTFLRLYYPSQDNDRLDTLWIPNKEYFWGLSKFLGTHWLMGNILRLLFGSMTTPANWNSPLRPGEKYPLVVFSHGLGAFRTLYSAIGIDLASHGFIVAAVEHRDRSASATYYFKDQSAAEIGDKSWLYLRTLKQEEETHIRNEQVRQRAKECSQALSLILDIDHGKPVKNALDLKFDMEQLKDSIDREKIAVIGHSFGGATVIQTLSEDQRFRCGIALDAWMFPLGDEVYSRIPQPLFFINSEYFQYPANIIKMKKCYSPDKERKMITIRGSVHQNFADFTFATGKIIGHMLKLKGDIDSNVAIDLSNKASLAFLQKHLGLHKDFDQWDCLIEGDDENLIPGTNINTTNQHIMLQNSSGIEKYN
# PAFAH1B3 FP inh: blocks human PAF acetylhydrolase 1B catalytic subunit 3 | Q15102 | AID 492972 | recombinant PAFAH1B3, FP-rhodamine probe, fluorescence polarization | inhibition, % at 3.39 µM | hit rate 0.28% among 340,000;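 active means inhibition above the screen-wide average of all tested compounds plus 3 SD, cut at about 25% in these data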;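 further: 0% = enzyme with DMSO only and 100% = wells lacking PAFAH1B3 protein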
# PAFAH2 FP inh: PAFAH2 (human) inhibition; Q99487; recombinant PAFAH2, FP-rhodamine activity probe, fluorescence polarization; inhibition, % at 3.39 µM; hit rate 0.99% among 340,000; AID 492956;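 active means inhibition above the mean over all tested compounds plus 3 SD, cut at about 30% in these data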;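 further: inhibitors block probe labeling of enzyme so polarization drops; 0% = enzyme with DMSO and 100% = wells lacking PAFAH2 protein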
# The depositor's hits bear a star; x = no result given. An excerpt weighted towards active compounds, which were near 2.7% of everything screened.
SMILES,RBBP9 inh,PAFAH1B2 FP inh,pPAFAH FP inh,PAFAH1B3 FP inh,PAFAH2 FP inh
O=C(Nc1cc([N+](=O)[O-])ccc1O)c1ccc2c(c1)C(=O)N(Cc1ccco1)C2=O,x,0,30*,2,3
Cn1nc(-c2ccccn2)nc2c(=O)n(C)c(=O)nc1-2,-4,32*,12,68*,59*
CCOc1ccccc1NC(=O)CN1CCN(Cc2ccccc2)CC1,x,-2,3,7,4
C=C(C)COc1ccc2c3c(c(=O)oc2c1OCC(=C)C)CCC3,3,6,31*,0,67*
CC(=O)Nc1ccc(NC(=O)COC(=O)c2cc(S(=O)(=O)N(C)C)ccc2N2CCCC2)cc1,x,-4,-2,-1,4
CC(=O)Nc1ccc(S(=O)(=O)NCCSCc2ccc(Cl)cc2Cl)cc1,-6,39*,16,7,-8
COc1cccc(/C=N/NC(=O)c2ccc(COc3ccc(Cl)cc3Cl)o2)c1,-15,5,-9,2,4
CC(C)(C)c1ccc(S(=O)(=O)N(CCCN2CCOCC2)Cc2cccs2)cc1,-1,7,32*,11,30*
O=C(C[C@H]1C/C=C\C[C@@H](Cc2ccc(F)cc2)C(=O)OC[C@H]2CCCN2C1=O)N[C@@H](CO)Cc1ccccc1,x,35*,7,2,-3
O=C1NC(c2cccs2)C(C(=O)c2ccccc2)C(O)(C(F)(F)F)N1 (stereo unspecified),-9,32*,0,3,3
COC(=O)CCC/C=C1/SCC(NC(=O)c2ccccc2)C1=O (stereo unspecified),-6,1,26*,-5,-8
COc1ccccc1/C=C\C(=O)NCC(=O)N/N=C(\C)Cc1ccccc1,-9,4,4,-1,0
COc1ccc(NC2CC(=O)N(c3cccc([N+](=O)[O-])c3)C2=O)cc1 (stereo unspecified),-3,0,3,7,18
O=C1CCc2cc(S(=O)(=O)NC(Cc3ccccc3)C(=O)NCCC3=CCCCC3)ccc2N1 (stereo unspecified),0,8,10,4,10
CC(Sc1ncccn1)C(=O)NNC(=O)c1cccc(Cl)c1 (stereo unspecified),x,2,-2,4,1
Cc1cc(NCCN2CCOCC2)n2nc(C)c(-c3ccccc3)c2n1,-8,-4,3,3,-8
CCN(Cc1ccccc1)S(=O)(=O)c1cc2[nH]c(=O)c(=O)[nH]c2cc1C,x,7,-2,10,-2
O=C(COC(=O)/C=C/c1ccc(C(F)(F)F)cc1)NCC1CCCO1 (stereo unspecified),x,0,8,-1,10
COc1ccc2c(CC(=O)NCc3ccc4c(c3)OCO4)coc2c1,-6,3,32*,-13,-1
CCOCCCNC(=O)Cc1c(C(=O)O)[nH]c2ccc(Cl)cc12,-4,30*,-1,-4,0
Cc1ccc(C(C)(O)CS(=O)(=O)Cc2ccccc2)cc1 (stereo unspecified),x,16,7,-1,4
Cc1ccc(C)c(N2CCN(C(=O)c3ccc4nc(-c5ccco5)c(-c5ccco5)nc4c3)CC2)c1,1,-5,31*,7,4
CCOC(=O)N1CCC(=NNC(=O)COc2cccc(C)c2)CC1,-5,7,0,4,-5
O=C(c1ccc(=O)[nH]n1)N1CCN(S(=O)(=O)c2cccc(F)c2)CC1,x,22,x,34*,34*
COCCN(CCNC(=O)c1ccc(NC2=NC3CS(=O)(=O)CC3S2)cc1)Cc1ccco1 (stereo unspecified),x,-1,7,1,-1
SMILES,RBBP9 inh,PAFAH1B2 FP inh,pPAFAH FP inh,PAFAH1B3 FP inh,PAFAH2 FP inh
Cc1ccc(NC(=O)C2CC2C)cc1S(=O)(=O)N1CCOCC1 (stereo unspecified),x,1,1,8,-4
Cc1nc2ccc(S(=O)(=O)NCC(=O)NCc3ccc(Cl)cc3)cc2s1,x,25*,-2,2,3
CCC(C)(C)C1CCc2[nH]nc(C(=O)NCCNC(=O)OC(C)(C)C)c2C1 (stereo unspecified),x,28*,5,2,4
O=C(C[C@@H]1C/C=C\CC[C@@H](Cc2ccc(F)cc2)C(=O)OC[C@@H]2CCCN2C1=O)N[C@H](CO)Cc1ccccc1,x,9,-4,-1,4
O=C(Cn1cnc2scc(-c3cccc([N+](=O)[O-])c3)c2c1=O)NCc1ccco1,-9,-4,26*,4,18
COc1ccccc1C(CNC(=O)C1CC(=O)N(Cc2ccc(C)cc2)C1)N1CCCC1 (stereo unspecified),x,0,-1,-3,0
O=c1[nH]c(C2CCCN(S(=O)(=O)Cc3ccccc3)C2)nc2c1nnn2Cc1cccc(Cl)c1 (stereo unspecified),x,1,28*,-2,4
O=S(=O)(c1ccc(Cl)cc1)N1CCCC(C(F)(F)F)C1 (stereo unspecified),-3,30*,6,5,7
CC(=O)N1CCC(C(=O)Nc2ccc(S(=O)(=O)N3CCC(C)CC3)cc2)CC1,x,29*,-1,-2,8
CN(CC(=O)Nc1ccc(F)c(F)c1F)C(=O)C1CCC1,x,3,5,9,5
COc1cccc(N(C(=O)CNC(=O)c2ccco2)C(C(=O)NC2CCCC2)c2ccco2)c1 (stereo unspecified),x,0,-1,5,16
O=C(CNC(=O)c1ccccc1)N/N=C/c1cc(Br)ccc1O,-9,27*,9,10,4
O=C(N/N=C/c1c[nH]c2ccccc12)c1sc2ccccc2c1Cl,-2,6,25*,12,14
O=C1C=C(Nc2ccc(O)cc2)CC(c2ccco2)C1 (stereo unspecified),-9,4,7,5,-3
CCCCOC(=O)c1ccc(O)cc1,-9,2,0,6,2
O=C(CCc1ccccc1)NC(=S)Nc1ccccc1Br,-4,3,-3,1,3
O=C(NNC(=O)C12CC3CC(CC(C3)C1)C2)c1cccc([N+](=O)[O-])c1,x,30*,6,6,1
COc1ccc(CCNC(=O)COC(=O)COc2ccc(Cl)cc2)cc1OC,-7,6,7,6,0
Cc1cccc(NS(=O)(=O)c2cccc(C(=O)N3CCN(S(=O)(=O)c4ccccc4)CC3)c2)c1,x,29*,10,5,6
O=C(O)c1cc(-c2ccco2)nc2cc3ccccc3cc12,-8,4,25*,15,4
Cc1cc(OCC(=O)OCC(=O)Nc2cc(S(=O)(=O)N3CCOCC3)ccc2Cl)ccc1Cl,x,9,16,9,6
O=C(Nc1cc([N+](=O)[O-])ccc1O)c1cccc([N+](=O)[O-])c1,x,3,5,11,6
COc1cc(-c2cc(=O)c3c(O)c(OC)c(OC)c(O)c3o2)ccc1O,2,6,26*,25,7
Cc1ccc(/C=N/n2c(COc3ccccc3)n[nH]c2=S)cc1,x,10,3,6,-3
COc1cccc(N=C2NC(=O)/C(=C/c3cc([N+](=O)[O-])ccc3O)S2)c1,x,27*,25,39*,40*
CCC(C)c1ccc(OCCn2cc(/C=N/NC(=O)CSc3nnc(C)s3)c3ccccc32)cc1 (stereo unspecified),-4,4,26*,14,-12
